Source: the EternaBench riboswitch data

Test system: MS2 coat protein
Assay: apparent Kd, MS2 coat protein; higher = weaker binding; RNA-MaP array; FMN 200 µM where present
Outline: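 Two titrations, one without ligand and one with constant ligand, were run with SNAP-549-labelled MS2 coat protein from 0.7 or 1.5 nM, doubling to 3 µM. The targets were designs transcribed by stalled E. coli RNA polymerase on Illumina sequencing-chip clusters, in 100 mM Tris-HCl pH 7.5, 80 mM KCl, 4 mM MgCl2, BSA, DTT, yeast tRNA and Tween-20. The apparent Kd is the median of filtered per-cluster binding-curve fits, with green signal normalised to red-channel RNA signal and control-cluster median Fmax.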

[1] = designed as: OFF switch for flavin mononucleotide, no ligand
[2] = ligand present: flavin mononucleotide, designed as: OFF switch for flavin mononucleotide
[3] = designed as: ON switch for flavin mononucleotide, no ligand
[4] = ligand present: flavin mononucleotide, designed as: ON switch for flavin mononucleotide

Sequence | apparent Kd [1] [nM] | apparent Kd [2] [nM] | apparent Kd [3] [nM] | apparent Kd [4] [nM]
UAUGUGUCAGGAUAUUAGUAGUGUGUGGAUACAUAUAUUGCUGAGAAGGGACAUGAGGAUCACCCAUGUACCUU | 16.2 | 17.5 | – | –
AUGCUAGUGUGAGGAUAUUAACAUGAGGAUCACCCAUGUUGGAAGUACACGACAUGAGGUACAUUUAAGAAGGUACAUUAGCAU | 145 | 161 | – | –
ACAUCUCGAGCCGACGGGAGAGUACAUGAGGAUCACCCAUGUGAGGAUAUCCCUGAGAAGACGGCGGAGAAGGCACUGGGUAGG | 6.33 | 10.4 | – | –
ACAUGAGGAUGAGGAUAUUCAUACAUGAGGAUAGAAGAAGGCAUACAUGAGGAUCACCCAUGUAUACACAUGAGGAUCCCUUAU | 81.1 | 156 | – | –
UGGUACAUGGGAGGAUAUCCUCAAGAGACAUGAGGAUCACCCAUGUAUUAUAAGCCGAAAGGCAUGGAGAAGGCCCAUGUACCU | – | – | 75.4 | 19.5
UUCAGACAUGAGGAUCACCCAUGUGAGGAUAUGAUGCGAUCGUCGAAAGACGAUAGCAUCAGAAGGCACGUAUG | 82.9 | 135 | – | –
UUGGACGUCGUAGGAUAUGUAGGAUAUUCCUACAUGAGGAUCACCCAUGUUGACCUGGAAGAAGGACAGAAGGACGAUGUCCAU | – | – | 64.2 | 4.64
GCCAAGCUAGGAUAUACCCAGGGUUUGUUCUCUAACAACACACAUGAGGAUCACCCAUGUAGAAGGAGCCGGGA | 38.3 | 81 | – | –
AAAGUCGGAAGAUAAUAAUGAAUACAUGAGGAUCACCCAUGUAAGGAUAUGCAGUGGAAUACACUGCAGAAGGUACAAACCGAC | 14.7 | 19.8 | – | –
CUUUUGUGAGGAUAUUAUUAGUAAAUAAAUAAAAUUACUACUGAGAAGGCACAUGAGGAUCACCCAUGUUCCUC | 24.3 | 108 | – | –
CUCAGACAUGAGGAUCACCCAUGUCAGGAUAUCGUCUACCUGUGGAAACACAGGUAGACGAGAAGGGAUGUGUU | 51.6 | 44.1 | – | –
GUGCAUACGUGAGGAUAUGUAUUAGCUCGUGGUACAGAAGGCAUGUCUGAUGACAUGAGGAUCACCCAUGUUGGCACAGUGCGC | – | – | 48.2 | 27.6
AAUGGGCAGCAGAAGGCAUGUCAUAAGACAUGAGGAUCACCCAUGUAGUUAAGGCGAAAGCCGCAUGAGGAUAUGCUGCCCUAA | – | – | 66 | 6.71
UAGGGCGAGUUAUGUACAAGAUACAUGAGGAUCACCCAUGUGUAGGAUAUGACCCUCAUCGCUGGUCAGAAGGGCACGAGAAUC | 234 | 314 | – | –
GUGCAGGUAGGAUAUCCACCGGCAAACAUGAGGAUCACCCAUGUGACGCUCCCUUGUCUUGGAGAAGGGCCGGCAU | 33.1 | 27.5 | – | –
AAGAUGCGGAUAGGAUAUGGAAAGAAGGAAAGACCAGAAGGAUUGGUCAUAUAACAUGAGGAUCACCCAUGUAUAUGUUGUGAA | 17.8 | 17.7 | – | –
GGCUAGUCAGGAUAUACGAACAUGUCAAAAGACGUGAAGGGACAUGAGGAUCACCCAUGUAGAAGGGACUAGCU | 24.8 | 165 | – | –
AUGAUUAUAUUAUACAUGAGGAUCACCCAUGUUAUAAGUCAUGAGGAUAUGGUAUUGUAGUUAUUCCAGAAGGCAUUUAACUUA | – | – | 7.02 | 5.79
GUGUGAUUAAGAGGAUAUAUACAACAUGAGGAUCACCCAUGUACCCGUGUAGUAGAAGGUUUGUUUUUAUAUAAUAUUAUAAUU | – | – | 29.9 | 24.8
GUAGAGUAAGGAUAUUGUGAAUAGGAUAGAAUGGUUAGAAGCAAGAAGGUACAUGAGGAUCACCCAUGUAAUGU | 22.5 | 23.6 | – | –
GGAUACAUACAGAAGGAUAUGAGAACAAAGACAUGAGGAUCACCCAUGUACAAAAGGUGGAACAAUCAGAAGGUCUAAACAACAAA | – | – | 72.2 | 61.2

Sequence | apparent Kd [1] [nM] | apparent Kd [2] [nM] | apparent Kd [3] [nM] | apparent Kd [4] [nM]
AUCAGCUCGUCAGGAUAUACGUCACUGCGUCAGCAGGGUGGUAAGAUCACAUGAGGAUCACCCAUGUAGAAGGGACGAGCUGAU | 23 | 404 | – | –
GGGUACAUCGGAGGAUAUCAUGUAAAUACAUGAGGAUCACCCAUGUCGAUGGACACAUCGGAGAUUGAGAAGGCCGAUGUACCG | – | – | 14.5 | 5.27
GUGAGGUCAGGAUAUGCAUGGCGGGACUUGCGUCGUGGCGUGGAGAAGGGACAUGAGGAUCACCCAUGUGGAGG | 115 | 95 | – | –
AAGUCUGGACGAGGAUAUCAGUUGUAUCUGGCGUCAACAUGAGGAUCACCCAUGUUGCAAUAGGGUGAGAAGGCGUUUGGGCAA | – | – | 41.6 | 19.1
AAGUAACAUGAGGAUCACCCAUGUGAGGUGAGCGUAGGAUAUCGAGGAGGAAGGGUGGAGCGAGAAGGACGAGAGG | – | – | 362 | 360
CCGACUUACUAGGAUAUCAGAGUCGAAAGACUCUGAGAAGGAGUAACAUGAGGAUCACCCAUGUGUCCUAUCGG | 23.3 | 77.7 | – | –
CUAUUACGAGGAUAUGAUUUAAAUAACAUGAGGAUCACCCAUGUUUUUACGUUAUUUUGUUUAGAAGGCGUAUUGU | 52.9 | 35.7 | – | –
UAUAAUAUUAUAGGAUAUGGAUACGAUGCGUAUCCAGAAGGGUGAUUAUAAUAUAAUCUAUACAUGAGGAUCACCCAUGUUUAU | – | – | 301 | 121
AAAAAAAAAGUAGAGGAUAUCCGAGUGGUAACAUGAGGAUCACCCAUGUGAAGAAAGGAACAUGAGGAGAAGGCUACAAAAAAAAA | – | – | 46.6 | 16.6
ACGCAGCUGGGUAAGGAUAUCGGUGGUAAAACAUGAGGAUCACCCAUGUCCGAAGCUCGGACCUCCGAGAAGGUGCCCGGCUGCG | – | – | 8.17 | 8.14
AUAAGCAUUUAUGUGUGCGUAGCACAGGAUAUGCUCCGCGCACAUGAGGAUCACCCAUGUUCGCAGCAGAAGGGUGCAUGCGUU | – | – | 330 | 61.5
AGAUGACAAAGUCAUCUCGCGCAGACAUGAGGAUCACCCAUGUAGGAUAUAUUACUCAAAGAGUAAUAGAAGGACAUGUGUCUU | 33.5 | 91.7 | – | –
CCUCAGUAAGGAUAUCAGCUUAUAAGGUUGGUAAUGAGAGCUGAGAAGGUACAUGAGGAUCACCCAUGUUAGUU | 27.1 | 95.7 | – | –
UCCUGGCGAGGAUAUACAAUGUUUUUCACGUUUUGUUUCGAACAUGAGGAUCACCCAUGUAGAAGGUGCUACUG | 53.2 | 44.7 | – | –
UCCGCGCGCGUAGGAUAUACAUGAGGAUCACCCAUGUACCCAUAUGGCUUCCUGAAUCUUGCAAUGUAGAAGGACGCCCGUGGG | 35.8 | 36.1 | – | –
UGUUAUUAGACAGGAUAUUGAAUGUUAAGUAUUAACAUGAGGAUCACCCAUGUAUUUCAUUCGUACAAGAAGGGUCAUGUUCCU | – | – | 166 | 202
UAUGUAUUCGUAGGAUAUCCGUCGCCACCGUGUGGAGAAGGACGAACAUGAGGAUCACCCAUGUAUCAUGGUGUAGACACUUUC | 126 | 183 | – | –
AAGAUACAUGAGGAUCACCCAUGUCGAGAGAGACGAGGAUAUCUGAAUCGAUUAGAUUACGGAGAAGGCGUGAAAA | – | – | 31.5 | 25.6
UCGAUGCGAGGAUAUACAAGGGCAACUACUGCCGCUAUAUAACAUGAGGAUCACCCAUGUAGAAGGCGCAUAUA | 22.1 | 30.2 | – | –
UUGGCGACGUAGAAGGGUGACAUGAGGAUCACCCAUGUGCCGAUAUGUCUCGAGAUAUGUCGGCCACAGGAUAUACGUGCCAUC | – | – | 61.7 | 38.5
UGUAUUAAUGGAGGAUAUCGAUAUCAAACAUGAGGAUCACCCAUGUUGAGGAUCACCCAUGUCCAUGAGAAGGCUGGCGUACGU | – | – | 45.4 | 40.9
